The source made the active and inactive calls. No cut-off for these calls is given here.
What was measured:
[1] = target: T1, Protein cereblon/Apoptosis regulator Bcl-2 (Homo sapiens, UniProt P10415+Q96SW2); assay: Induction of CRBN-mediated Bcl-2 degradation in human HeLa cells assessed as relative abundance at 10 uM measured at 8 hrs by Western blot analysis (reference value: 1); type: cell-based
In short: (§1)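 HeLa cells in DMEM with 10% FBS, exposed to 10 µM compound over a 0–24 h time course. Mcl-1 and Bcl-2 detected by immunoblot (NP-40 lysis, BCA-equalized SDS-PAGE, PVDF, ECL) and quantified relative to DMSO control; mean ± s.d., n=3 independent samples.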

[2] = target: T2, Protein cereblon/Induced myeloid leukemia cell differentiation protein Mcl-1 (Homo sapiens, UniProt Q07820+Q96SW2); assay: Induction of CRBN-mediated Mcl-1 degradation in human HeLa cells assessed as decrease in Mcl-1 level at 1 uM after 12 hrs by Western blot analysis relative to control; type: cell-based; parameters: scale not given: the % may be the effect or the level left
Target sequence in this assay (Q07820 whole entry, looked up): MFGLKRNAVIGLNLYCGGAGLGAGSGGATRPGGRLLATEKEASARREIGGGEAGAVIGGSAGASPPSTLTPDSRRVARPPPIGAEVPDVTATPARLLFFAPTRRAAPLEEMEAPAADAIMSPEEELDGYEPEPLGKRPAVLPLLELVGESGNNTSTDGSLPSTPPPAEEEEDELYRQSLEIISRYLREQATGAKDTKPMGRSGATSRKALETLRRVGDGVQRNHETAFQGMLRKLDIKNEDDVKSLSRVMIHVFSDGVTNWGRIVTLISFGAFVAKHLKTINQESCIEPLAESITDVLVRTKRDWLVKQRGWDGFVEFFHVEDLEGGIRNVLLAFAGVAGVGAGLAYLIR
Target sequence in this assay (Q96SW2 whole entry, looked up): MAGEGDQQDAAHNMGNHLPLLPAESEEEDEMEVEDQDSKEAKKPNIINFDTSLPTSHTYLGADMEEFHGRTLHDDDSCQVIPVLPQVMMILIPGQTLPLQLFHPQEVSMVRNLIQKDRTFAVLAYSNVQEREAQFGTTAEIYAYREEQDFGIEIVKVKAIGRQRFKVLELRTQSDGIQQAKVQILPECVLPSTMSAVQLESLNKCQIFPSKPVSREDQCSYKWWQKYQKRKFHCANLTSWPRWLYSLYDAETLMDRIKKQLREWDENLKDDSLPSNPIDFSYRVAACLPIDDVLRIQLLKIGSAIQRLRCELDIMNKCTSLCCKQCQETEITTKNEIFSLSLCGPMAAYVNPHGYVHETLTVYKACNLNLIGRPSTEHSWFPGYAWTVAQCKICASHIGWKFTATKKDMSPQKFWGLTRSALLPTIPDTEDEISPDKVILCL

[3] = target: T2, Protein cereblon/Induced myeloid leukemia cell differentiation protein Mcl-1; assay: Induction of CRBN-mediated Mcl-1 degradation in human HeLa cells assessed as relative abundance at 10 uM after 12 hrs by Western blot analysis (reference value: 1); type: cell-based
Target sequence in this assay (Q07820 whole entry, looked up): as the sequence (Q07820 whole entry, looked up) above
Target sequence in this assay (Q96SW2 whole entry, looked up): as the sequence (Q96SW2 whole entry, looked up) above

[4] = target: T1, Protein cereblon/Apoptosis regulator Bcl-2; assay: Induction of CRBN-mediated Bcl-2 degradation in human HeLa cells assessed as relative abundance at 0.3 uM after 12 hrs by Western blot analysis (reference value: 1); type: cell-based
[5] = target: T1, Protein cereblon/Apoptosis regulator Bcl-2; assay: Induction of CRBN-mediated Bcl-2 degradation in human HeLa cells assessed as relative abundance at 10 uM measured at 24 hrs by Western blot analysis (reference value: 1); type: cell-based; in short: as §1
[6] = target: T2, Protein cereblon/Induced myeloid leukemia cell differentiation protein Mcl-1; assay: Induction of CRBN-mediated Mcl-1 degradation in human HeLa cells assessed as relative abundance at 10 uM measured at 20 hrs by Western blot analysis (reference value: 1); type: cell-based; in short: as §1
Target sequence in this assay (Q07820 whole entry, looked up): as the sequence (Q07820 whole entry, looked up) above
Target sequence in this assay (Q96SW2 whole entry, looked up): as the sequence (Q96SW2 whole entry, looked up) above

[7] = target: T2, Protein cereblon/Induced myeloid leukemia cell differentiation protein Mcl-1; assay: Induction of CRBN-mediated Mcl-1 degradation in human HeLa cells at 10 uM pretreated with Bcl-2 inhibitor Nap-1 followed by compound addition by Western blot analysis; type: cell-based
Target sequence in this assay (Q07820 whole entry, looked up): as the sequence (Q07820 whole entry, looked up) above
Target sequence in this assay (Q96SW2 whole entry, looked up): as the sequence (Q96SW2 whole entry, looked up) above

[8] = target: T1, Protein cereblon/Apoptosis regulator Bcl-2; assay: Induction of CRBN-mediated Bcl-2 degradation in human HeLa cells assessed as relative abundance at 1 uM after 12 hrs by Western blot analysis (reference value: 1); type: cell-based
[9] = system: HeLa; assay: Induction of CRBN-mediated tubulin degradation in human HeLa cells at 10 uM incubated for 12 hrs by Western blot analysis; type: cell-based
In short: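 HeLa cells (DMEM, 10% FBS, 37 °C, 5% CO2) treated 12 h with compound (10 µM, or 0–10 µM gradient; time course 0–24 h at 10 µM). Lysis in NP-40 buffer with protease inhibitors, equal protein loaded for SDS-PAGE and immunoblotting. Bands quantified relative to DMSO control. n=3 independent samples.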

[10] = target: T1, Protein cereblon/Apoptosis regulator Bcl-2; assay: Induction of CRBN-mediated Bcl-2 degradation in human HeLa cells assessed as relative abundance at 10 uM measured at 16 hrs by Western blot analysis (reference value: 1); type: cell-based; in short: as §1
[11] = target: T2, Protein cereblon/Induced myeloid leukemia cell differentiation protein Mcl-1; assay: Induction of CRBN-mediated Mcl-1 degradation in human HeLa cells assessed as relative abundance at 10 uM measured at 8 hrs by Western blot analysis (reference value: 1); type: cell-based; in short: as §1
Target sequence in this assay (Q07820 whole entry, looked up): as the sequence (Q07820 whole entry, looked up) above
Target sequence in this assay (Q96SW2 whole entry, looked up): as the sequence (Q96SW2 whole entry, looked up) above

[12] = target: T2, Protein cereblon/Induced myeloid leukemia cell differentiation protein Mcl-1; assay: Induction of CRBN-mediated Mcl-1 degradation in human HeLa cells assessed as relative abundance at 10 uM measured at 24 hrs by Western blot analysis (reference value: 1); type: cell-based; in short: as §1
Target sequence in this assay (Q07820 whole entry, looked up): as the sequence (Q07820 whole entry, looked up) above
Target sequence in this assay (Q96SW2 whole entry, looked up): as the sequence (Q96SW2 whole entry, looked up) above

[13] = target: T2, Protein cereblon/Induced myeloid leukemia cell differentiation protein Mcl-1; assay: Induction of CRBN-mediated Mcl-1 degradation in human HeLa cells assessed as relative abundance at 0.3 uM after 12 hrs by Western blot analysis (reference value: 1); type: cell-based
[14] = target: Protein cereblon/Bcl-2-like protein 1 (Homo sapiens) (UniProt Q07817+Q96SW2); assay: Induction of CRBN-mediated Bcl-xl degradation in human HeLa cells at 10 uM incubated for 12 hrs by Western blot analysis; type: cell-based
[15] = target: Protein cereblon/E3 ubiquitin-protein ligase Mdm2 (Homo sapiens) (UniProt Q00987+Q96SW2); assay: Induction of CRBN-mediated MDM2 degradation in human HeLa cells at 10 uM incubated for 12 hrs by Western blot analysis; type: cell-based
[16] = target: T1, Protein cereblon/Apoptosis regulator Bcl-2; assay: Induction of CRBN-mediated Bcl-2 degradation in human HeLa cells assessed as relative abundance at 10 uM after 12 hrs by Western blot analysis (reference value: 1); type: cell-based
[17] = system: NCI-H23; assay: Cytotoxicity against human H23 cells incubated for 24 hrs by CCK8 assay; type: functional, cell-based
In short: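 H23 cells seeded at 4 × 10^4 per mL in RPMI with 10% FBS, L-glutamine and pen/strep. Treated 24 h at various concentrations or with DMSO vehicle (0.05%). Viability read by CCK8 and normalized against cell-free background and untreated cultures; mean ± s.e.m., n=3.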

[18] = target: T1, Protein cereblon/Apoptosis regulator Bcl-2; assay: Induction of CRBN-mediated Bcl-2 degradation in human HeLa cells assessed as relative abundance at 3 uM after 12 hrs by Western blot analysis (reference value: 1); type: cell-based
[19] = target: Induced myeloid leukemia cell differentiation protein Mcl-1 (Homo sapiens, UniProt Q07820); assay: Inhibition of biotinylated Bim peptide (81 to 106 residues) binding to His-tagged human Mcl-1 expressed in Escherichia coli BL21 (DE3) cells preincubated for 1 hr followed by biotinylated Bim peptide addition measured after 2 hrs by ELISA
In short: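 Inhibitor serially diluted (100–0.1 µM) from 10 mM DMSO stock, preincubated 1 h with 200 nM His-tagged protein in PBS (final DMSO 4%), then added 2 h to streptavidin plates holding biotin-Bim (plated at 0.09 mg/mL). Incubations at 4 °C. Detection with HRP anti-His, TMB 30 min, H2SO4 stop, A450. IC50 averaged from three independent experiments, with SD.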

[20] = target: T2, Protein cereblon/Induced myeloid leukemia cell differentiation protein Mcl-1; assay: Induction of CRBN-mediated Mcl-1 degradation in human HeLa cells at 10 uM by Western blot analysis; type: cell-based; details: TDE = time-dependent effect
[21] = target: T1, Protein cereblon/Apoptosis regulator Bcl-2; assay: Induction of CRBN-mediated Bcl-2 degradation in human HeLa cells assessed as relative abundance at 10 uM measured at 20 hrs by Western blot analysis (reference value: 1); type: cell-based; in short: as §1
[22] = target: T1, Protein cereblon/Apoptosis regulator Bcl-2; assay: Induction of CRBN-mediated Bcl-2 degradation in human HeLa cells assessed as relative abundance at 0.1 uM after 12 hrs by Western blot analysis (reference value: 1); type: cell-based
[23] = target: T2, Protein cereblon/Induced myeloid leukemia cell differentiation protein Mcl-1; assay: Induction of CRBN-mediated Mcl-1 degradation in human HeLa cells assessed as Mcl-1 removal activity measured at 12 hrs by Western blot analysis; type: cell-based
Target sequence in this assay (Q07820 whole entry): as the sequence (Q07820 whole entry, looked up) above
Target sequence in this assay (Q96SW2 whole entry): as the sequence (Q96SW2 whole entry, looked up) above

[24] = target: T2, Protein cereblon/Induced myeloid leukemia cell differentiation protein Mcl-1; assay: Induction of CRBN-mediated Mcl-1 degradation in human HeLa cells assessed as Mcl-1 level at 10 uM after 12 hrs by Western blot analysis relative to control; type: cell-based
[25] = target: T1, Protein cereblon/Apoptosis regulator Bcl-2; assay: Induction of CRBN-mediated Bcl-2 degradation in human HeLa cells assessed as relative abundance at 10 uM measured at 2 hrs by Western blot analysis (reference value: 1); type: cell-based; in short: as §1
[26] = target: T2, Protein cereblon/Induced myeloid leukemia cell differentiation protein Mcl-1; assay: Induction of CRBN-mediated Mcl-1 degradation in human HeLa cells assessed as relative abundance at 10 uM measured at 4 hrs by Western blot analysis (reference value: 1); type: cell-based; in short: as §1
[27] = target: T2, Protein cereblon/Induced myeloid leukemia cell differentiation protein Mcl-1; assay: Induction of CRBN-mediated Mcl-1 degradation in human HeLa cells at 10 uM pretreated with CRBN inhibitor pomalidomide followed by compound addition by Western blot analysis; type: cell-based
[28] = target: T2, Protein cereblon/Induced myeloid leukemia cell differentiation protein Mcl-1; assay: Induction of CRBN-mediated Mcl-1 degradation in human HeLa cells after 12 hrs by Western blot analysis; type: cell-based

T1 sequence (P10415 whole entry, looked up): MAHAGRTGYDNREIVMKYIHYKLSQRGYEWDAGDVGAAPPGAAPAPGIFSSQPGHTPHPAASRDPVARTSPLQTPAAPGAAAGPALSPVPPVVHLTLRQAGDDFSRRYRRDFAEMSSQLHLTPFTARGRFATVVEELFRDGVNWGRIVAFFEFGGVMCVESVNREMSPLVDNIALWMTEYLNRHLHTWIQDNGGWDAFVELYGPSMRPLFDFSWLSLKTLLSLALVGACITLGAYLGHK
T1 sequence (Q96SW2 whole entry, looked up): as the sequence (Q96SW2 whole entry, looked up) above
Protein cereblon/E3 ubiquitin-protein ligase Mdm2 (Homo sapiens), sequence (Q00987 whole entry, looked up): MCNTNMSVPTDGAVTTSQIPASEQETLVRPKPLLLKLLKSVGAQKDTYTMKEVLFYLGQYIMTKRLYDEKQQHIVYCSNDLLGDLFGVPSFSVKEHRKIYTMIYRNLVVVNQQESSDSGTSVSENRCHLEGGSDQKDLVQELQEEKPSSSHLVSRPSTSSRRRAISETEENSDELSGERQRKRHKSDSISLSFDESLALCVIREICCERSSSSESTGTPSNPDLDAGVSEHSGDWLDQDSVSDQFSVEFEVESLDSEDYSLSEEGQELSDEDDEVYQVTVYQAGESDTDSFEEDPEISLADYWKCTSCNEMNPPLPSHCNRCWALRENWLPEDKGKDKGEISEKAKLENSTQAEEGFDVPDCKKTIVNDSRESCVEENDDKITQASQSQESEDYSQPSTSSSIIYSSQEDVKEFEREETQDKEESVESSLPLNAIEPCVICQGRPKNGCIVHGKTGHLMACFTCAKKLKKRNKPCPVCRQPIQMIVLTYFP
Protein cereblon/E3 ubiquitin-protein ligase Mdm2 (Homo sapiens), sequence (Q96SW2 whole entry, looked up): as the sequence (Q96SW2 whole entry, looked up) above
Protein cereblon/Bcl-2-like protein 1 (Homo sapiens), sequence (Q07817 whole entry, looked up): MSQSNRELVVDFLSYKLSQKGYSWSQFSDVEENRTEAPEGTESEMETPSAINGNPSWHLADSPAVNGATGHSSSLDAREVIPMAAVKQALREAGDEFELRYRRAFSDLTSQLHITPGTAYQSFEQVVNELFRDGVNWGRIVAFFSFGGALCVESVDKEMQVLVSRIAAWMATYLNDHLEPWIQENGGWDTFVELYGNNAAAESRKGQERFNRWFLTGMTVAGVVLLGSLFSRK
Protein cereblon/Bcl-2-like protein 1 (Homo sapiens), sequence (Q96SW2 whole entry, looked up): as the sequence (Q96SW2 whole entry, looked up) above
Induced myeloid leukemia cell differentiation protein Mcl-1, sequence (Q07820 whole entry, the tested form may be a part): as the sequence (Q07820 whole entry, looked up) above

Q: With `O=C(CCCCC(=O)NCCN1C(=O)c2cccc3c(Sc4ccc(Br)cc4)ccc(c23)C1=O)NCCCCCCNc1cccc2c1C(=O)N(C1CCC(=O)NC1=O)C2=O` (stereo not drawn) as the compound, how does the fold change (FC) [1] read?
A: The fold change (FC) was 1.

Q: What about the Activity [2] of the same compound?
A: The Activity was 70%.

Q: And the fold change (FC) [3]?
A: The fold change (FC) was 0.1 to 0.2.

Q: And the fold change (FC) [4]?
A: Its fold change (FC) is 1.

Q: What about the fold change (FC) [5] of the same compound?
A: The fold change (FC) was 0.9.

Q: And the fold change (FC) [6]?
A: The fold change (FC) was 0.8.

Q: And the Activity [7]?
A: The Activity was “inactive”.

Q: What about the fold change (FC) [8] of the same compound?
A: Its fold change (FC) is 0.9 to 1.

Q: And the Activity [9]?
A: The Activity was “inactive”.

Q: What about the fold change (FC) [10] of the same compound?
A: Its fold change (FC) is 1.

Q: And the fold change (FC) [11]?
A: Its fold change (FC) is 0.7.

Q: And the fold change (FC) [12]?
A: The fold change (FC) was 0.9.

Q: And the fold change (FC) [13]?
A: Its fold change (FC) is 0.9.

Q: And the Activity [14]?
A: The Activity was “inactive”.

Q: And the Activity [15]?
A: Its Activity is “inactive”.

Q: What about the fold change (FC) [16] of the same compound?
A: Its fold change (FC) is 0.8 to 1.

Q: And the Activity [17]?
A: The Activity was “Active”.

Q: What about the fold change (FC) [18] of the same compound?
A: Its fold change (FC) is 1.

Q: And the IC50 [19]?
A: Its IC50 is 0.78 µM.

Q: And the Activity [20]?
A: Its Activity is “Tde”.

Q: What about the fold change (FC) [21] of the same compound?
A: The fold change (FC) was 1.

Q: And the fold change (FC) [22]?
A: The fold change (FC) was 0.9.

Q: And the DC50 [23]?
A: Its DC50 is 0.7 µM.

Q: What about the Activity [24] of the same compound?
A: The Activity was < 10%.

Q: And the fold change (FC) [25]?
A: The fold change (FC) was 1.1.

Q: What about the fold change (FC) [26] of the same compound?
A: Its fold change (FC) is 1.1.

Q: And the Activity [27]?
A: The Activity was “inactive”.

Q: What about the Activity [28] of the same compound?
A: Its Activity is “Dose-dependent effect”.
